# Assay outcomes from PubChem BioAssay.
# Runt-CBFb FRET: blocks binding of human RUNX1 Runt domain to CBFb; Q01196+Q13951; Cerulean-Runt/Venus-CBFb FRET ratio 530/480, 1 h; inhibition, % at 20 µM; 0.46% of 220,000 active;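 active = inhibition over about 50% at 20 µM in the single-dose screen, limit read from the data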
#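 Doses: 20 µM compound in 1% DMSO | Material: Cerulean-labeled Runt domain protein | Amount: Each fluorescent fusion protein 100 nM | Schedule: Two 1 h room-temperature incubations shielded from light | Measured by: FRET fluorescence | Evaluation: Loss of energy transfer signal | Controls: Unlabeled CBFb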
# MEX-5 binding: C. elegans MEX-5 TCR-2 RNA binding activity; Q9XUB2; 0.38% of 300,000 active; MEX-5/FITC-TCR2 RNA binding, fluorescence polarization; active compounds read low; activity score (negative = inhibition of binding), % at 10 µM; AID 1832;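 active = inhibition past about -25% in most replicates, and total fluorescence under double the plate's negative control median, limit read from the data; inconclusive = replicates evenly split on the limit, or fluorescence at least double controls; inactive = too little inhibition in most replicates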
# Target sequence (Q9XUB2 whole entry, looked up): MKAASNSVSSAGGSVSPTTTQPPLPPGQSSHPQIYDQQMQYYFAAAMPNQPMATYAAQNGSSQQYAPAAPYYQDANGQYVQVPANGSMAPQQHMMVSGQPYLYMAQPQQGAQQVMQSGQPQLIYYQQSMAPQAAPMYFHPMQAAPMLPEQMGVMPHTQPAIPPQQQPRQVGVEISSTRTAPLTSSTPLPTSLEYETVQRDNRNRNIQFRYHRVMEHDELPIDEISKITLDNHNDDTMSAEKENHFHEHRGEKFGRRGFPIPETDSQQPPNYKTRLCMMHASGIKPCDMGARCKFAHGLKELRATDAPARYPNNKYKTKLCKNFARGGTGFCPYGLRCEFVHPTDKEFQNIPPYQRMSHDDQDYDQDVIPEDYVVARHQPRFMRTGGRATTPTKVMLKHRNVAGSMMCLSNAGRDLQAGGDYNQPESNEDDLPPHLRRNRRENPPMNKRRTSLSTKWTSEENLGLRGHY
# Runt-SMMHC FRET: Runt domain-CBFb-SMMHC interaction inhibition; Q01196+Q13951; Cerulean-Runt/Venus-CBFb-SMMHC FRET ratio 530/480, 1 h; inhibition, % at 20 µM; 0.74% of 220,000 active; AID 1434;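 active = mean inhibition across duplicate retests at 20 µM reaching about 50%, limit read from the data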;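 note: inhibitors lower the FRET ratio by blocking Runt binding to CBFb-SMMHC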
# RanGTP-Imp inh: disruptors of Ran-importin-beta complex formation – biochemical, FRET, CFP-Ran, YFP-importin-beta, homogeneous, primary screen | cell-free CFP-Ran/YFP-importin-beta FRET ratio | inhibition, % (test concentration not listed) | 1.1% of 300,000 active | AID 2216;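 active = more than half of the replicate wells show a fall in the fluorescence ratio signal beyond about 16%, limit read from the data, passing the limit was not always enough; inconclusive = exactly half of the replicate wells pass the set limit; inactive = fewer than half of replicates pass the limit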
# proKLK7 act: activates the human kallikrein-7 zymogen | P49862 | activation, % at 7 µM | 0.9% of 370,000 active | purified proKLK7, EDANS-DABCYL substrate fluorescence; 100% is mature enzyme control, 0% vehicle | AID 652039;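 active = activation above the mean of all tested compounds plus 3 SD, computed per campaign excluding outliers beyond control limits, cut at about 13% in these data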
# proKLK7 act conf: proKLK7 activation, confirmation; shares compounds with proKLK7 act; purified proKLK7, EDANS-DABCYL substrate fluorescence; scaled: vehicle 0, mature enzyme 100; activation, % at 7 µM; 68% of 3,200 active; AID 686949;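 active = activation, as change over the incubation, above the mean of all tested compounds plus 3 SD, cut at about 13% in these data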
# EDANS-DABCYL int: fluorescence interference counter-screen for KLK7 activators; shares compounds with proKLK7 act; EDANS-DABCYL substrate fluorescence interference, no enzyme, 4 h; solvent 0%, active enzyme control 100%; AID 686952; activation, % at 7 µM; 80% of 3,200 active;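 active = activation above the all-compound mean plus 3 SD, ignoring values outside control-based bounds, cut at about 4.8% in these data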;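 note: value is the 4 h activation minus the activation read at time zero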
# K7 EDANS ctr: optically interferes with EDANS-DABCYL fluorescence, kallikrein-7 activator counter-screen; EC50, µM; 20% of 250 active; shares compounds with proKLK7 act; EDANS-DABCYL peptide fluorescence interference, no enzyme; AID 720493;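 active = compounds that raise the fluorescence signal in this interference counterscreen, with EC50 at or below 10 µM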;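 note: intact quenched peptide substrate alone read at 355 nm excitation and 520 nm emission; signal is fluorescence gain from T0 to T4 after four hours at room temperature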
# Numbers stand for hits; n = inactive; u = inconclusive; x = not tested or not shown. Shown are actives, neighbours in structure and some others; about 2.1% of the full set was active somewhere.
SMILES,Runt-CBFb FRET,MEX-5 binding,Runt-SMMHC FRET,RanGTP-Imp inh,proKLK7 act,proKLK7 act conf,EDANS-DABCYL int,others
COc1ccc(-c2cn3cccnc3n2)cc1F,n,n,n,n,64,78,83,
CCCCCCn1cc(CN2CC(N3CCN(CCN(C)C)CC3)CS2(=O)=O)nn1 (centres undefined),x,x,x,x,n,x,x,
Cc1cccn2c(=O)c3cc(C(=O)NCCN4CCOCC4)c(=N)n(Cc4ccc(F)cc4)c3nc12,x,n,x,161.9,16.7,n,n,
CCCCN1C(=O)C(CC(=O)NC2CCCCC2)CC(C(=O)N2CCCCCC2)=C1C (centres undefined),x,x,x,x,n,x,x,
CC1CCCCN1Cc1c(O)ccc2c(=O)c(-c3ccccc3)coc12 (centres undefined),x,n,x,n,34,71,69,
COC(=O)[C@]12C[C@H](CC(=O)NCc3cccc4ccccc34)C(=O)N(CCC3=CCCCC3)C1=C[C@H](C(C)C)O[C@@H]2C1CC1,x,x,x,x,n,x,x,
CC(=O)c1cc2c(cc1NS(=O)(=O)c1ccccc1Br)OCO2,x,n,x,n,41,15,5.3,K7 EDANS ctr=n
CCN(CC)c1ccc2c(C)cc(=O)oc2c1,x,x,x,x,27,17,26,
CCC1CCCCN1Cc1c(O)ccc2c(=O)c(-c3ccccc3)coc12 (centres undefined),x,n,x,n,38,55,33,
Cc1oc2c(CN3CCCCC3C)c(O)ccc2c(=O)c1-c1ccccc1 (centres undefined),x,n,x,n,34,47,59,
COC(=O)C1C(=O)C2=C(CC1C)NC(C)=C(C(=O)OCCOc1ccccc1)C2c1ccc(C)o1 (centres undefined),n,n,n,n,n,x,x,
CCOCCCn1c(=NC(=O)c2ccco2)c(C(=O)OCC)cc2c(=O)n3cccc(C)c3nc21,n,n,81.0,152.2,39.1,23.1,9.2,K7 EDANS ctr=n
N=c1c(C(=O)NCCN2CCOCC2)cc2c(=O)n3ccccc3nc2n1CCc1ccccc1,x,-28,x,156,24,n,11,
COc1cc(C2C(C#N)=C(N)OC3=C2C(=O)CC(C)(C)C3)c([N+](=O)[O-])cc1OC (centres undefined),x,-54,n,n,20,21,18,
CN1CCc2nc(NC(=O)COc3ccc4ccccc4c3)sc2C1,x,n,n,n,n,x,x,
CCCCSc1nc(O)cc(=O)n1CC,n,n,n,n,n,x,x,
CCc1nc2c(OCC(=O)c3ccc(Cl)cc3Cl)cccn2c1N(C)C(=O)COc1ccccc1,x,x,x,x,n,x,x,
COC(=O)c1ccc(CNC(=O)CCc2c[nH]c3ccccc23)cc1,x,n,x,n,n,x,x,
Cn1c(=O)c2cc(NC(=S)NC3CC3)ccc2n1Cc1ccccc1,x,x,x,x,16,n,14,
CCc1cc2c(=O)c(-c3ccc4c(c3)OCCO4)coc2c(CN2CCCCC2C)c1O (centres undefined),n,n,n,n,16,n,n,
CSc1ccc(OC2(C)CCN(Cc3cc4ccccc4o3)C2)cc1 (centres undefined),x,x,x,x,n,x,x,
COCCN1C(=O)c2ccccc2C1c1nc2ccccc2[nH]1 (centres undefined),x,x,x,x,n,x,x,
COC(=O)[C@]12C=CCN1[C@H](c1ccccc1)c1c(c3ccccc3n1S(=O)(=O)c1ccc(C)cc1)C2,x,x,x,x,n,x,x,
N#Cc1c(N2CCOCC2)nc(N)c2c(N)nc3c(c12)CC(CCl)O3 (centres undefined),n,n,n,n,73,76,19,K7 EDANS ctr=n
Cc1oc2c(c(C)cc3oc(=O)c(CC(=O)N[C@@H](CCCNC(N)=O)C(=O)O)c(C)c32)c1C,x,n,x,n,22,21,14,K7 EDANS ctr=n
CC(=O)Nc1ccc(C2Nc3ccccc3C(=O)N2C2CCCCC2)cc1 (centres undefined),n,n,n,n,13,30,26,K7 EDANS ctr=n
CCN(CC)Cc1c(O)ccc2c(-c3ccccc3)cc(=O)oc12,n,n,n,n,22,23,29,
CCOC(=O)COn1c(=O)c(-c2cccs2)[n+]([O-])c2ccccc21,n,n,n,n,n,x,x,
CCCCn1nnnc1C1(C)CCC(=O)N1CCc1ccc(OC)c(OC)c1 (centres undefined),x,x,x,x,n,x,x,
S=C1NCCN1CC1CCN(CCCC2CCCC2)CC1,x,x,x,x,n,x,x,
